According to ChEMBL document CHEMBL2040780, “Antiarrhythmic properties of phenylpiperazine derivatives of phenytoin with α₁-adrenoceptor affinities” (Bioorg Med Chem, 2012):
Each block holds one molecule with its values, some of them ahead of it. Activity calls are given as the source filed them. No cut-off for these calls is given here.

Tests used:
[1] = target: T1, Adrenergic receptor alpha-1 (Rattus norvegicus, UniProt P15823+P23944+P43140); experiment: Displacement of [3H]prazosin from alpha1 adrenoceptor in rat cerebral cortex after 30 mins by microbeta scintillation counting; assay type: tissue-based
T1 sequence (P15823 whole entry): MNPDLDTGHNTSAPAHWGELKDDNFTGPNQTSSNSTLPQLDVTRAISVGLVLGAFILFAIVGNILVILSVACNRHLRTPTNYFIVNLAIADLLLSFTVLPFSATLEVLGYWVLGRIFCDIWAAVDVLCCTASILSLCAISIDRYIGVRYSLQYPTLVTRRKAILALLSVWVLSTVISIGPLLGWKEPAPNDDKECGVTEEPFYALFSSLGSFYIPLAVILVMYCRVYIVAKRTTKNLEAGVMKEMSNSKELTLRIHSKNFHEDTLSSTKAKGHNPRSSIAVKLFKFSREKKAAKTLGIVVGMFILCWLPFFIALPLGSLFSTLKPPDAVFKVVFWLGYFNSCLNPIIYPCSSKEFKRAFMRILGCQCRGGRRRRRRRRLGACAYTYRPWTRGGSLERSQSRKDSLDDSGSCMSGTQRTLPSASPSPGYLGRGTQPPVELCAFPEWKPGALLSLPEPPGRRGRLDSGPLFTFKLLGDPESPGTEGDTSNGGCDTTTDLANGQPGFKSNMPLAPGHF
T1 sequence (P23944 whole entry): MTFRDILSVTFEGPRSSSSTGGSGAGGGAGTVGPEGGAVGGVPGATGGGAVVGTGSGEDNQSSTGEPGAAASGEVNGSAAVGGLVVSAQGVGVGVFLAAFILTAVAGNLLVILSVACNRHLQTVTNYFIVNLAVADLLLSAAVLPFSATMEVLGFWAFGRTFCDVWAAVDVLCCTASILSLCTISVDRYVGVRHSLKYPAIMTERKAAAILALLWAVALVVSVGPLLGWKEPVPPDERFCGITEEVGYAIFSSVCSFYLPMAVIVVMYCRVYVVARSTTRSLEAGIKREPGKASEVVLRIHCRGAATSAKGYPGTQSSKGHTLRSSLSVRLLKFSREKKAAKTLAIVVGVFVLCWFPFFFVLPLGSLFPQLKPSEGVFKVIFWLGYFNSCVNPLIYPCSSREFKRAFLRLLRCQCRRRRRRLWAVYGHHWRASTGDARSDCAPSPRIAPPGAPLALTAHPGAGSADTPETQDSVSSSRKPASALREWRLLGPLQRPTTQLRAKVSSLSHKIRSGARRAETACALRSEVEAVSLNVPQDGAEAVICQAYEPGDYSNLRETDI
T1 sequence (P43140 whole entry): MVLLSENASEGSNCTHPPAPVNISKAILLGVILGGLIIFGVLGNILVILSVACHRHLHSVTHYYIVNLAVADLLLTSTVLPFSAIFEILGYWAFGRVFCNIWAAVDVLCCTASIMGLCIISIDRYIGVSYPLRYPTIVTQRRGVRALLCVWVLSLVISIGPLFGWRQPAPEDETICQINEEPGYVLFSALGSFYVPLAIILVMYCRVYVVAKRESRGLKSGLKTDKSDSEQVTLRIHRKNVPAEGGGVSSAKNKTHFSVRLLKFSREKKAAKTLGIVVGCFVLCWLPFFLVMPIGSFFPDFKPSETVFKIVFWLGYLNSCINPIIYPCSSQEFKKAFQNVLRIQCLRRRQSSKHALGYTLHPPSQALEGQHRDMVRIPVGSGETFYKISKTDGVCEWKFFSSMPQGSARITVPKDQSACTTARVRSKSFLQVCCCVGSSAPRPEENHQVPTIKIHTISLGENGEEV
In short: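 Rat cerebral cortex homogenised in ice-cold 50 mM Tris-HCl (pH 7.6 at 25 °C), washed twice at 20000×g and resuspended at 10 mg wet weight/ml. Incubated with [3H]prazosin (19.5 Ci/mmol) and test compound for 30 min at 25 °C. Nonspecific binding defined with 10 µM phentolamine. GF/B filtration, scintillation counting, three-parameter logistic competition fit.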

Rattus norvegicus [2] = experiment: Antiarrhythmic activity in Wistar rat assessed as effect on heart beat at 10 mg/kg, iv after 1 min; assay type: functional
In short: (§1)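 Male Wistar rats (180–250 g), anaesthetised with thiopental 60 mg/kg ip. Standard lead II ECG recorded at 50 mm/s just before dosing and at 1, 5 and 15 min after. Heart rate and P–Q, Q–T and QRS intervals were read. n=6 per group, mean ± SEM, one-way ANOVA.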

Rattus norvegicus [3] = experiment: Antiarrhythmic activity in Wistar rat assessed as effect on heart beat at 10 mg/kg, iv after 5 mins; assay type: functional; in short: as §1
Rattus norvegicus [4] = experiment: Antiarrhythmic activity in Wistar rat assessed as effect on heart beat at 10 mg/kg, iv after 15 mins; assay type: functional; in short: as §1
Rattus norvegicus [5] = experiment: Cardiotoxicity in Wistar rat assessed as effect on P-Q interval at 10 mg/kg, iv after 1 min; assay type: toxicity, organism-based; design: dose 10 mg/kg, route intravenous; details: in vivo; in short: as §1
Rattus norvegicus [6] = experiment: Cardiotoxicity in Wistar rat assessed as effect on P-Q interval at 10 mg/kg, iv after 5 mins; assay type: toxicity, organism-based; design: dose 10 mg/kg, route intravenous; details: in vivo; in short: as §1
Rattus norvegicus [7] = experiment: Cardiotoxicity in Wistar rat assessed as effect on P-Q interval at 10 mg/kg, iv after 15 mins; assay type: toxicity, organism-based; design: dose 10 mg/kg, route intravenous; details: in vivo, 0.25 h; in short: as §1
Rattus norvegicus [8] = experiment: Cardiotoxicity in Wistar rat assessed as effect on Q-T interval at 10 mg/kg, iv after 1 min; assay type: toxicity, organism-based; design: dose 10 mg/kg, route intravenous; details: in vivo; in short: as §1
Rattus norvegicus [9] = experiment: Cardiotoxicity in Wistar rat assessed as effect on Q-T interval at 10 mg/kg, iv after 5 mins; assay type: toxicity, organism-based; design: dose 10 mg/kg, route intravenous; details: in vivo; in short: as §1
Rattus norvegicus [10] = experiment: Cardiotoxicity in Wistar rat assessed as effect on Q-T interval at 10 mg/kg, iv after 15 mins; assay type: toxicity, organism-based; design: dose 10 mg/kg, route intravenous; details: in vivo, 0.25 h; in short: as §1
Rattus norvegicus [11] = experiment: Cardiotoxicity in Wistar rat assessed as effect on QRS interval at 10 mg/kg, iv after 1 min; assay type: toxicity, organism-based; design: dose 10 mg/kg, route intravenous; details: in vivo; in short: as §1
Rattus norvegicus [12] = experiment: Cardiotoxicity in Wistar rat assessed as effect on QRS interval at 10 mg/kg, iv after 5 mins; assay type: toxicity, organism-based; design: dose 10 mg/kg, route intravenous; details: in vivo; in short: as §1
Rattus norvegicus [13] = experiment: Cardiotoxicity in Wistar rat assessed as effect on QRS interval at 10 mg/kg, iv after 15 mins; assay type: toxicity, organism-based; design: dose 10 mg/kg, route intravenous; details: in vivo, 0.25 h; in short: as §1
Rattus norvegicus [14] = experiment: Antiarrhythmic activity in Wistar rat assessed as protection against adrenaline-induced extrasystoles at 2.5 to 10 mg/kg, iv administered 15 mins prior to adrenaline-challenge; assay type: functional, organism-based; details: Heart
In short: (§2)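 Szekeres model in male Wistar rats anaesthetised with thiopental (60 mg/kg ip). Test compound given iv in water (2.5–10 mg/kg) 15 min before adrenaline 20 µg/kg iv. Scored for extrasystoles, bigeminy and mortality; activity means no premature beats and inhibited arrhythmia versus controls.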

Rattus norvegicus [15] = experiment: Antiarrhythmic activity in Wistar rat assessed as protection against adrenaline-induced bigeminy at 2.5 to 10 mg/kg, iv administered 15 mins prior to adrenaline-challenge; assay type: functional, organism-based; details: Heart; in short: as §2
Rattus norvegicus [16] = experiment: Antiarrhythmic activity in barium chloride-induced Wistar rat arrhythmia model assessed as protection against mortality at 2.5 to 10 mg/kg, iv administered 15 mins prior to barium chloride-challenge; assay type: functional, organism-based; details: Heart
In short: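 Szekeres model in male Wistar rats. Activity is gradual disappearance of arrhythmia with restored sinus rhythm; protection against disturbances and death scored. Groups of 6 animals.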

Rattus norvegicus [17] = experiment: Antiarrhythmic activity in iv dosed Wistar rat assessed as protection against adrenaline-induced arrhythmia administered 15 mins prior to adrenaline-challenge; assay type: functional; details: Heart; in short: as §2
Rattus norvegicus [18] = experiment: Hypotensive activity in normotensive Wistar rat assessed as decrease in systolic blood pressure at 2.5 to 10 mg/kg, iv at 1 min; assay type: organism-based, Artery; design: dose 2.5-10 mg/kg, route intravenous; details: in vivo
In short: (§3)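 Right carotid artery cannulated with heparin-saline-filled tubing for blood pressure recording. After 5 min stabilisation, compound injected iv into the caudal vein (2.5–10 mg/kg, 1 ml/kg). Systolic and diastolic pressure followed for 60 min. n=6 per group, mean ± SEM, one-way ANOVA.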

Rattus norvegicus [19] = experiment: Hypotensive activity in normotensive Wistar rat assessed as decrease in diastolic blood pressure at 2.5 to 10 mg/kg, iv at 1 min; assay type: organism-based, Artery; design: dose 2.5-10 mg/kg, route intravenous; details: in vivo; in short: as §3
Rattus norvegicus [20] = experiment: Hypotensive activity in normotensive Wistar rat assessed as decrease in systolic blood pressure at 2.5 to 10 mg/kg, iv after 1 min measured up to 60 mins; assay type: organism-based, Artery; design: dose 2.5-10 mg/kg, route intravenous; details: in vivo; in short: as §3
Rattus norvegicus [21] = experiment: Hypotensive activity in normotensive Wistar rat assessed as decrease in diastolic blood pressure at 2.5 to 10 mg/kg, iv after 1 min measured up to 60 mins; assay type: organism-based, Artery; design: dose 2.5-10 mg/kg, route intravenous; details: in vivo; in short: as §3

Ki [1]: 25 nM
pKi [1]: 7.6
SMILES: COC(=O)CN1C(=O)N(CCCCN2CCN(c3ccccc3OC)CC2)C(c2ccccc2)(c2ccccc2)C1=O.Cl
Activity (Rattus norvegicus [2]): 355.8 min⁻¹
Activity (Rattus norvegicus [3]): 354.3 min⁻¹
Activity (Rattus norvegicus [4]): 357.8 min⁻¹
Activity (Rattus norvegicus [5]): 62.6 ms
Activity (Rattus norvegicus [6]): 63.3 ms
Activity (Rattus norvegicus [7]): 62.8 ms
Activity (Rattus norvegicus [8]): 74.6 ms
Activity (Rattus norvegicus [9]): 73.3 ms
Activity (Rattus norvegicus [10]): 75.6 ms
Activity (Rattus norvegicus [11]): 19.6 ms
Activity (Rattus norvegicus [12]): 19.3 ms
Activity (Rattus norvegicus [13]): 19.5 ms
Activity (Rattus norvegicus [14]): Active
Activity (Rattus norvegicus [15]): Active
Activity (Rattus norvegicus [16]): Active
ED50 (Rattus norvegicus [17]): 1.8 mg/kg
Activity (Rattus norvegicus [18]): Toxic
Activity (Rattus norvegicus [19]): Toxic
Activity (Rattus norvegicus [20]): Non-toxic
Activity (Rattus norvegicus [21]): Non-toxic

SMILES: CCOC(=O)C(C)N1C(=O)N(CC(O)CN2CCN(c3ccccc3OC)CC2)C(c2ccccc2)(c2ccccc2)C1=O.Cl (racemic)
Activity (Rattus norvegicus [14]): Active
Activity (Rattus norvegicus [15]): Active
Activity (Rattus norvegicus [16]): Active
ED50 (Rattus norvegicus [17]): 0.41 mg/kg
